Rows were chosen to be rich in hits. Some 6.7% of all compounds tested hit in one or more screens of this group.
GRIN3A LBD mod: binders of NR3A ligand-binding domain, primary screen, biophysical, differential scanning fluorimetry, uHTS | Glutamate receptor ionotropic, NMDA 3A (GRIN3A) ligand-binding domain | NR3A LBD differential scanning fluorimetry, Tm shift; 0% = protein alone, 100% = glycine-bound protein | Tm shift relative to glycine control, % at 25 µM | hit rate 2.5% among 340,000 | AID 1259313, 2017;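 active means melting temperature shift of at least 10% of the positive control shift, at one fixed dose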
CSC inhib: cancer stem cell viability inhibitors, primary screen, luminescence; hit rate 1.1% among 300,000; AID 2717, 2010; inhibition, % at 7.5 µM; cancer stem cell-like cells viability; in the data active means inhibition above about 75%; inconclusive means no clear call, values can overlap the other calls; tested in HMLE shEcad cells
PREPL inhibitor: PREPL enzyme inhibitors, primary screen, biochemical, fluorescence polarization | recombinant PREPL, fluorescence polarization activity-based probe | hit rate 0.68% among 320,000 | inhibition, % at 5.96 µM | Prolyl endopeptidase-like (Homo sapiens), Q4J6C6 | AID 2751, 2010; in the data active means inhibition above about 43%
Target sequence (Q4J6C6 whole entry, looked up): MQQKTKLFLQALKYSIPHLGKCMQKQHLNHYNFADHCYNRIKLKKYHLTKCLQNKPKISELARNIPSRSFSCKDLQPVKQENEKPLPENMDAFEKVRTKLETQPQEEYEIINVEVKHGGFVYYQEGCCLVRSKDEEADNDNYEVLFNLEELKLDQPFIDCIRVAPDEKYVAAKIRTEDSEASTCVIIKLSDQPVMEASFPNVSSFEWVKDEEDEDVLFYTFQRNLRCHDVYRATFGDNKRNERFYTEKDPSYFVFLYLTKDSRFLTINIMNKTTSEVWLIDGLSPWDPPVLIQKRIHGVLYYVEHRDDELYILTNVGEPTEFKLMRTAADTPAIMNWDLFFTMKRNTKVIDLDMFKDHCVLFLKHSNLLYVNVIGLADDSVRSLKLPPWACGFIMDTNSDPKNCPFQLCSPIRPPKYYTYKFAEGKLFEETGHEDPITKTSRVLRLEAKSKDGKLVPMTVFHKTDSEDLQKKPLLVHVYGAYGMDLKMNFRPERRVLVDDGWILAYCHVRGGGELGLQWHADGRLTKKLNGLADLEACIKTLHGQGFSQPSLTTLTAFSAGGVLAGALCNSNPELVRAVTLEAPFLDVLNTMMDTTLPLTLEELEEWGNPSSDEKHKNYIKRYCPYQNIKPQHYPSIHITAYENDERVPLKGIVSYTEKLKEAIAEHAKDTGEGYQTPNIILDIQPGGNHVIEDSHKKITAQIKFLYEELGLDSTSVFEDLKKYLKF
CHOP inhibitor: inhibitors of CHOP promoter induction, primary screen, cell-based, unfolded protein response, luciferase reporter; hit rate 3.8% among 220,000; inhibition, % at 10 µM; AID 2732, 2010; CHO-K1 CHOP-promoter luciferase, tunicamycin-induced, 15-18 h;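 active means compounds that reduced the stress-induced luciferase reporter signal by more than about 70% of percent inhibition, limit read from the data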
T cruzi repl: inhibitors of intracellular T. cruzi growth, primary screen, luminescence, NIH3T3 host cells. hit rate 1.4% among 300,000. inhibition, % (no concentration beside the values). T. cruzi beta-gal in NIH3T3, 90 h;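 active means mean inhibition across valid replicates above about 55%, limit read from the data; inconclusive means mean below that limit but half or more replicates reach it; inactive means mean below it, under half of replicates reach it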;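 further: signal also drops with host cell toxicity which is not excluded here; higher percent means less beta-gal luminescence so fewer parasites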
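System: mouse NIH/3T3 fibroblasts infected with β-gal-expressing T. cruzi Tulahuen C4 / Input: NIH/3T3 cells, 5,000 per well / Buffer or medium: Low-serum DMEM with 2% FBS / Probe or stimulus: 5000 reporter trypomastigotes per well / Schedule: ≥90 h infection period, 3 h prior cell attachment / Measured by: GalScreen luminescence, 60 min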
Beta cell apopt: inhibitors of cytokine-induced beta cell apoptosis, primary screen, luminescence; hit rate 0.8% among 300,000; protection from apoptosis, % (concentration not given with the values); AID 435005, 2010; INS-1E cytokine-induced death, ATP luminescence, 48 h; percent of positive-control rescue, neutral wells zero;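 active means Every replicate reaches about 75%, or at least half do and their mean reaches it too, limit read from the data; inconclusive means At least half of replicates reach the limit but their mean does not; inactive means Under half of replicates reach the limit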;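 further: higher means more ATP so stronger rescue from cytokine killing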
Hits are given with their value; – = inactive; ? = inconclusive; · = no result given.

SMILES	GRIN3A LBD mod	CSC inhib	PREPL inhibitor	CHOP inhibitor	T cruzi repl	Beta cell apopt
Cc1cc(N2CCOCC2)nc2ccc(Cl)cc12	–	–	–	·	–	–
O=c1n(Cc2ccccc2F)c2ccccc2n1Cc1ccccc1F	–	·	–	74	–	–
O=C(Cc1cccc2ccccc12)NCC1CCCO1 (configuration not stated)	13	·	–	–	–	–
O=C(O)Cn1nc(-c2ccccc2)ccc1=O	–	–	–	·	–	–
CC(C)(NO)/C(=N\O)c1ccc(Cl)cc1	–	–	–	–	–	–
Cc1cc(O)c(CN2CCN(S(=O)(=O)c3cccs3)CC2)cc1C(C)C	–	–	–	·	·	–
COC(=O)C1=CN(c2cc(C)cc(C)c2)C=C(C(=O)OC)C1c1cccc(F)c1	–	–	–	·	55	–
COc1cccc(/C=N/NC(=O)c2cc3cc([N+](=O)[O-])ccc3s2)c1O	12	106	–	100	–	82
CCCN(CCC)S(=O)(=O)c1ccc(C(=O)Nc2nc(-c3ccccc3)c(C(=O)OCC)s2)cc1	20	–	–	–	–	–
CC(C)c1cccc(C(C)C)c1NC(=O)CN1C(=O)NC2(CCCCCCC2)C1=O	–	–	–	·	·	–
Cc1nnc(Sc2cc(NCCCO)c([N+](=O)[O-])c3nonc23)s1	–	·	·	–	–	·
CC1(C)CC(N2CCN(Cc3ccccc3)CC2)=CC(=[N+]2CCCCC2)C1	–	–	–	–	62	109
CCCCC(=NCCc1c(C)[nH]c2ccc(OC)cc12)C1=C(O)CC(c2ccccc2)CC1=O (configuration not stated)	–	–	–	–	–	–
O=S(=O)(c1ccc(Cl)c(F)c1)N1CCC(c2nc(-c3ccncc3)no2)CC1	–	–	–	–	–	–
CC(C)COC(=O)N1C[C@H](O)C[C@H]1C(=O)Nc1ccc(Cl)cc1	–	–	–	·	–	–
O=C(NC(N1CCOCC1)C(Cl)(Cl)Cl)c1cc([N+](=O)[O-])cc([N+](=O)[O-])c1 (configuration not stated)	–	–	–	–	93.5	–
COc1cc(/C=C/C(=O)c2c(O)ccc3c(C)cc(=O)oc23)ccc1O	–	·	–	–	–	–
Cc1c(N2C(=O)c3ccccc3C2(O)c2ccccc2)c(=O)n(-c2ccccc2)n1C (configuration not stated)	–	–	–	–	–	–
COc1ccc(OC)c(C2NC(=O)c3sc(=S)n(-c4ccccc4)c3N2)c1 (configuration not stated)	–	–	–	90.3	–	·
Cc1cc2c(cc1C)NC(=O)CC(C(F)(F)C(F)(F)C(F)(F)F)=N2	–	–	–	73	–	–
CN1CCC(N(C)S(=O)(=O)c2ccc(NC(=O)COc3ccc(Cl)cc3)cc2)CC1	–	·	–	·	·	–
CCN(CC(=O)Nc1ccccc1Br)C1CCCCC1	–	–	–	73	–	–
Cc1cc(C)n(-c2nc(Nc3ccccc3)nc(-n3nc(C)cc3C)n2)n1	–	–	–	–	–	–
c1ccc2c(c1)CCN(c1nc(CN3CCOCC3)nc3sc4c(c13)CCCC4)C2	–	–	–	84.5	–	–
COc1cccc(N(C(=O)Cn2nnc(-c3ccc(C)o3)n2)C(C(=O)NC2CCCC2)c2ccncc2)c1 (configuration not stated)	–	–	–	·	–	–
SMILES	GRIN3A LBD mod	CSC inhib	PREPL inhibitor	CHOP inhibitor	T cruzi repl	Beta cell apopt
O=C(NCCN1CCCCC1)c1cc(Cl)ccc1Cl	–	–	–	·	–	–
O=C(NC(=S)Nc1nc(-c2cccc([N+](=O)[O-])c2)cs1)c1ccccc1Cl	–	–	–	96	–	–
CC(C)[C@H](NC(=O)c1ccccc1Cl)C(=O)OCC(=O)N1CCCCC1	–	–	–	·	·	–
COc1cccc(-c2cc(C(F)(F)F)nc(NCc3ccco3)n2)c1	–	–	–	71	–	–
CC(CC(=O)N1CCN(c2ccc(C(F)(F)F)cn2)CC1)n1ccnc1 (configuration not stated)	–	–	–	–	67	–
O=C(O)CCn1cc(C2CC(c3ccccc3)=NN2c2ccccc2)c(-c2ccccc2)n1 (configuration not stated)	–	–	–	80	–	–
Cc1ccccc1NC(=S)NCC1CCN(C(C)c2ccccc2)C1 (configuration not stated)	–	–	–	–	57.8	–
CCNc1nc(NCC)n2c(SCC(=O)c3ccccc3F)nnc2n1	–	·	–	–	–	–
COc1cccc(CN2CCNC(=O)C2CC(=O)NCCCN2CCCC2=O)c1 (configuration not stated)	–	–	–	·	–	–
CC1=NN(c2cccc(C(=O)O)c2)C(=O)/C1=C\C=C/c1ccccc1	12	·	·	93	–	·
COc1ccccc1CNC(=O)C1CCC(CNc2c(N3CCC(C)CC3)c(=O)c2=O)CC1 (configuration not stated)	–	–	–	–	–	–
CC1(C)CC[C@]2(C(=O)O)CC[C@]3(C)C(=CC[C@@H]4[C@@]5(C)CC[C@H](O[C@@H]6O[C@H](C(=O)O)[C@@H](O)[C@H](O[C@@H]7OC[C@H](O)[C@H](O)[C@H]7O)[C@H]6O)C(C)(C)[C@@H]5CC[C@]43C)[C@@H]2C1	–	99.3	–	·	·	108.6
CN1C(=O)/C(=C\c2ccccc2F)Sc2ccc(C(=O)NC3CCN(Cc4ccccc4)CC3)cc21	–	–	–	·	61	·
COCCN=C1N[C@@H](c2cccc(C(F)(F)F)c2)C(C(=O)OC)=C(C)N1Cc1ccccc1	–	–	–	·	–	–
CN1/C(=C\C=N\NC(=O)c2ccc(O)cc2)C(C)(C)c2ccccc21	–	–	–	–	–	113.1
CCC(C)[C@H](NC(=O)C1CC(=O)N(c2ccc3c(c2)OCCO3)C1)C(=O)N1CCCCC1 (some centres not stated)	–	–	–	·	–	–
Cc1ccccc1C1C(C#N)=C2N=C(N)c3c(sc4c3CCCCC4)N2C2=C1C(=O)CC(C)(C)C2 (configuration not stated)	–	–	–	–	58	–
CCn1c(SCC(=O)Nc2sc3c(c2C#N)CCCC3)nnc1-c1ccco1	–	–	–	–	55	–
CCc1cccc2c(SCC(=O)NCC3CCCO3)nc(-c3ccc(F)cc3)nc12 (configuration not stated)	–	·	–	79	–	·
C=CCn1c2ccccc2c(=O)c2cc(C#Cc3ccsc3)ccc21	·	–	–	·	–	–
O=C(COc1ccc(F)cc1Cl)Nc1cc(S(=O)(=O)N2CCOCC2)ccc1N1CCCCC1	–	–	–	·	63.3	–
Cc1cc(-c2ccccc2)nc2cc(C(=O)N(Cc3ccccc3)Cc3ccccc3)nn12	–	83	–	–	–	–
O=C(c1ccc2c3c(cccc13)CC2)C1CCCN(C(=O)c2cccnc2)C1 (configuration not stated)	–	–	–	–	–	–
COc1ccc(CN2C(=O)c3ccccc3C2C(=O)NC2CCCCCC2)c(OC)c1 (configuration not stated)	–	·	·	–	–	·
COc1cc(/C=N/NC(N)=O)cc(Br)c1OCc1ccc(C)cc1	–	–	–	82	–	–

From PubChem BioAssay
